Test results: ChEMBL document CHEMBL1141876, “Quinols as novel therapeutic agents. 2.(1) 4-(1-Arylsulfonylindol-2-yl)-4-hydroxycyclohexa-2,5-dien-1-ones and related agents as potent and selective antitumor agents” (2005)

Legend:
Type in all cases: functional
[1] = test system: Panel NCI-60 (60 carcinoma cell lines); test: Mean in vitro GI50 value against 60 human cancer cell line was determined
[2] = test system: RXF 393; test: Mean in vitro LC50 value against human RXF 393 cell line was determined; details: read-out: LC50 (the source's name)
Summary of the method: (§1)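 NCI 60-cell-line screen. Cells seeded at densities suited to each line's growth and left drug-free for 24 h. Agents then added at five 10-fold dilutions, top concentration 100 μM, for 48 h. Cellular protein measured by sulforhodamine B colorimetry. LC50 read from these curves; for line 1 it is averaged across the 60 lines.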

[3] = test system: Panel NCI-60 (60 carcinoma cell lines); test: Mean in vitro LC50 value against 60 human cancer cell line was determined; details: read-out: LC50 (the source's name); summary of the method: as §1
[4] = test system: HCT-116; test: Mean in vitro LC50 value against human HCT116 cell line was determined; details: read-out: LC50 (the source's name); summary of the method: as §1
[5] = test system: U-251; test: Mean in vitro LC50 value against human U251 cell line was determined; details: read-out: LC50 (the source's name); summary of the method: as §1
[6] = test system: UO-31; test: Mean in vitro LC50 value against human UO-31 cell line was determined; details: read-out: LC50 (the source's name); summary of the method: as §1
[7] = test system: CAKI-1; test: Mean in vitro LC50 value against human CAKI-1 cell line was determined; details: read-out: LC50 (the source's name); summary of the method: as §1
[8] = test system: LOX IMVI; test: Mean in vitro LC50 value against human LOX IMVI cell line was determined; details: read-out: LC50 (the source's name); summary of the method: as §1
[9] = test system: ACHN; test: Mean in vitro LC50 value against human ACHN cell line was determined; details: read-out: LC50 (the source's name); summary of the method: as §1
[10] = test system: UACC-62; test: Mean in vitro LC50 value against human UACC-62 cell line was determined; details: read-out: LC50 (the source's name); summary of the method: as §1

O=C1C=CC(O)(c2nc3ccccc3s2)C=C1
GI50 [1]: 230 nM
CC50 [2]: 580 nM
CC50 [3]: 3390 nM
CC50 [4]: 430 nM

CC(C)c1cc(C(C)C)c(S(=O)(=O)n2c(C3(O)C=CC(=O)C=C3)cc3ccccc32)c(C(C)C)c1
GI50 [1]: 430 nM
CC50 [2]: 780 nM
CC50 [3]: 11200 nM
CC50 [4]: 550 nM

O=C1C=CC(O)(c2cc3ccccc3[nH]2)C=C1
GI50 [1]: 1380 nM
CC50 [2]: 3390 nM
CC50 [3]: 24000 nM
CC50 [4]: 5130 nM

O=C1C=CC(O)(c2cc3ccccc3n2S(=O)(=O)c2ccc3ccccc3c2)C=C1
GI50 [1]: 190 nM
CC50 [3]: 5620 nM
CC50 [5]: 510 nM
CC50 [4]: 370 nM

O=C1C=CC(O)(c2cc3ccccc3n2S(=O)(=O)c2ccc(F)cc2)C=C1
GI50 [1]: 230 nM
CC50 [6]: 630 nM
CC50 [3]: 7760 nM
CC50 [4]: 360 nM

O=C1C=CC(O)(c2cc3ccccc3n2S(=O)(=O)c2ccccc2)C=C1
GI50 [1]: 39 nM
CC50 [7]: 53 nM
CC50 [3]: 2950 nM

Cc1ccc(S(=O)(=O)n2c(C3(O)C=CC(=O)C=C3)cc3ccccc32)cc1
GI50 [1]: 110 nM
CC50 [8]: 230 nM
CC50 [3]: 7240 nM
CC50 [4]: 48 nM

COc1ccc2c(c1)cc(C1(O)C=CC(=O)C=C1)n2S(=O)(=O)c1ccccc1
GI50 [1]: 130 nM
CC50 [9]: 450 nM
CC50 [8]: 470 nM
CC50 [3]: 6170 nM

O=C1C=CC(O)(c2nc3ccccc3[nH]2)C=C1
CC50 [10]: 1410 nM
GI50 [1]: 870 nM
CC50 [3]: 13200 nM
CC50 [4]: 1860 nM

COc1ccc(S(=O)(=O)n2c(C3(O)C=CC(=O)C=C3)cc3ccccc32)cc1
GI50 [1]: 160 nM
CC50 [8]: 380 nM
CC50 [3]: 6310 nM
CC50 [4]: 110 nM

O=C1C=CC(O)(c2cc3ccccc3n2S(=O)(=O)c2ccccc2)c2ccccc21 (stereo not given)
GI50 [1]: 450 nM
CC50 [8]: 780 nM
CC50 [3]: 7760 nM
CC50 [4]: 790 nM

O=C1C=CC(O)(c2cc3ccc(F)cc3n2S(=O)(=O)c2ccccc2)C=C1
GI50 [1]: 16 nM
CC50 [9]: 20 nM
CC50 [3]: 2240 nM
CC50 [4]: < 10 nM

Cc1ccc(S(=O)(=O)n2c(C3(O)C=CC(=O)c4ccccc43)cc3ccccc32)cc1 (stereo not given)
GI50 [1]: 390 nM
CC50 [8]: 720 nM
CC50 [3]: 5620 nM
CC50 [4]: 450 nM

O=C1C=CC(O)(c2cc3cc(F)ccc3n2S(=O)(=O)c2ccccc2)C=C1
GI50 [1]: 66 nM
CC50 [8]: 63 nM
CC50 [3]: 3230 nM
CC50 [4]: 50 nM
